ERp5 inh: inhibitors of human ERp5 | Q15084 | ERp5 insulin aggregation, absorbance 650 nm, 90 min | inhibition, % at 9.99 µM | hit rate 0.05% among 350,000 | AID 651711;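 active means mean replicate inhibition above about 25%, with every replicate also reaching it, limit read from the data, passing the limit was not always enough; inconclusive means only one of those two criteria met; inactive means neither criterion met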
Target sequence (Q15084 whole entry, looked up): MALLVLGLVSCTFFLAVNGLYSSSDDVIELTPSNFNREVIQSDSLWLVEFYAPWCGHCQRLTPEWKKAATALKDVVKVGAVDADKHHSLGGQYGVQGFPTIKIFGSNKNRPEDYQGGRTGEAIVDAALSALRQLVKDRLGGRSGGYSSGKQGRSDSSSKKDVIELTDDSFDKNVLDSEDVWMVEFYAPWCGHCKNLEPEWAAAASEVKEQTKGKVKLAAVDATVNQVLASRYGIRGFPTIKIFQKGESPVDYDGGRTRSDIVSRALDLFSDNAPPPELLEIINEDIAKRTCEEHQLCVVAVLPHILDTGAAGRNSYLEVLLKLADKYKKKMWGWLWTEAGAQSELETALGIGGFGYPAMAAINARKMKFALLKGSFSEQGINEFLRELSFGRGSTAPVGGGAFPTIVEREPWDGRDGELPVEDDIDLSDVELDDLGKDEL
FGF22 binding: shifts melting point of recombinant human FGF22 | Q9HCT0 | recombinant FGF22 thermal shift, SYPRO orange fluorescence; percent of sucrose octasulfate shift, DMSO zero | activity (Tm shift, normalised), % at 9.99 µM | hit rate 1.5% among 340,000 | AID 651658;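 active means mean Tm shift, scaled 0 neutral to 100 positive control, at about 1.3% or above, every replicate too, limit read from the data; inconclusive means no clear call, values can overlap the other calls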
PDI turbidity: blocks human protein disulfide isomerase activity; P07237; PDI insulin aggregation turbidity, A650, 90 min; inhibition, % at 10 µM; hit rate 0.052% among 350,000;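 active means mean inhibition across replicates of 30% or more, whatever share of single replicates reach that level; inconclusive means mean inhibition below 30% while every single replicate reaches 30%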
ERAP1 inh: ERAP1 (human) enzyme inhibition | inhibition, % at 10.7 µM | Q9NZ08 | hit rate 0.15% among 340,000 | recombinant ERAP1, Leu-AMC fluorescence, 60 min | AID 652197;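 active means mean replicate inhibition of at least 30%, or all replicates individually reaching that 30% level; inactive means mean below 30% and not every replicate reaching it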;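 further: 0% = neutral control wells and 100% = L-leucinethiol positive control wells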
S100A4 MyoIIA: blocks human S100A4 binding to myosin IIA peptide | P26447 | S100A4/TAMRA-MyoIIA peptide fluorescence polarization | inhibition, % at 10.7 µM | hit rate 0.14% among 360,000 | AID 652163;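 active means mean inhibition of at least 70% across replicates, with every replicate also reaching that level; inconclusive means mean inhibition reaches 70% but some replicates fall short; inactive means mean inhibition below 70%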
Target sequence (P26447 whole entry, looked up): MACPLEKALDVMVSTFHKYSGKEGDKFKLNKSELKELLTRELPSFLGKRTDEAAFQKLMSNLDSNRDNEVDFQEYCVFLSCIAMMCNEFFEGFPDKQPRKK
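Material: S100A4 monomer protein / Buffer or medium: 50 mM HEPES pH 7.2, 10 mM CaCl2, 100 mM KCl / Times: 5 min incubation before reading / Benchmarks: neutral control DMSO, positive control TFP / Reagent: labelled myosin peptide probe, 5 nM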
* marks the source's active call; other numbers are inactive results; ? = inconclusive; nt = no result shown. The full list was thinned out, with hits kept by preference.

SMILES | ERp5 inh | FGF22 binding | PDI turbidity | ERAP1 inh | S100A4 MyoIIA
C=CCN1C(=O)C2C3CC(=O)C(c4ccccc43)C2C1=O (configuration not stated) | 0 | 0 | -2 | -8 | 22
O=C(Nc1nccs1)c1ccccn1 | -3 | 43* | -5 | 2 | 0
COc1cc(COCC(O)CN2CCc3ccccc3C2)cc(OC)c1OC (configuration not stated) | -8 | 44* | -5 | -5 | 1
COC(=O)C(/C=N/O)NC(=O)c1ccccc1 (configuration not stated) | -1 | 0 | -5 | 11 | 0
O=C(COC(=O)c1cn(-c2ccccc2)nc1-c1ccc(F)cc1)Nc1ncc(Cl)cc1Cl | -3 | 44* | 2 | 0 | -9
COc1cc(/C=C/c2cccc[n+]2C)ccc1OCC(=O)Nc1ccccc1C | 6 | 0 | 6 | 3 | -1
O=S(=O)(NC1CC1)c1ccc(S(=O)(=O)N2CCCc3ccccc32)cc1 | 9 | 0 | 8 | -4 | -1
COc1ccc(-n2c(=O)c3ccccc3n(CC(=O)NCC3CCCO3)c2=O)cc1 (configuration not stated) | 3 | 44* | 6 | -2 | -7
O=C(/C=C/c1ccccc1Cl)c1ccc(O)cc1 | -1 | 1 | ? | 0 | -13
O=C1CCCc2[nH]c(-c3ccccc3)nc21 | -6 | 43* | -4 | 2 | -3
Cc1cc(C)n2nc(C(=O)OCC(=O)NCc3ccccc3)nc2n1 | 6 | 0 | 7 | 1 | 1
CC1CCN(S(=O)(=O)c2ccc(C(=O)Nc3nnc(-c4ccccn4)o3)cc2)CC1 | 0 | 0 | 11 | 11 | -4
COCCN1CCN(Cc2nc(C3(c4ccc(C)cc4)CCCC3)no2)CC1 | -6 | 43* | 6 | 0 | 7
Cc1ccnc2nc(C(=O)OCC(=O)NCCc3ccc(Cl)cc3)nn12 | nt | nt | 4 | nt | nt
Cc1ccc(C(=O)OCC(=O)N2CCC(c3ccccc3)=N2)c(C)c1 | 7 | nt | 6 | -1 | -9
COc1ccccc1NC(=O)CSc1nnnn1C | nt | nt | -7 | nt | nt
C[C@@H]1CN([C@@H](C)CO)C(=O)Cc2cc(NC(=O)Nc3ccc(C(F)(F)F)cc3)ccc2O[C@@H]1CN(C)Cc1ccc(Cl)c(Cl)c1 | 50* | 1 | nt | 0 | 0
CC(C)(C)c1ccc(C(=O)OCC(=O)N2CCC(c3ccccc3)=N2)cc1 | 4 | 30* | -13 | 2 | -13
O=C(O)CNC(=O)c1ccccc1Br | 5 | 43* | -2 | -6 | -3
CCOC(=O)/C(C#N)=C1/C=C(C)c2ccccc2N1 | -3 | 43* | 3 | -12 | 0
CCOC(=O)C1(Cc2cccc(OC)c2)CCN(Cc2cccc(OC)c2O)CC1 | ? | -1 | -2 | -7 | 6
COCCCNC(=O)CSc1nc2c(sc(=S)n2-c2cc(Cl)ccc2OC)c(=O)[nH]1 | -6 | 3.0* | -11 | 0 | 3
CC(C)(C)c1ccc(NC(=O)CN2C(=O)NC(C)(C3CC3)C2=O)cc1 (configuration not stated) | -13 | 0 | 7 | -5 | 0
CNS(=O)(=O)c1ccc2nc(NC(=O)/C=C/c3ccco3)sc2c1 | -3 | 43* | 1 | 5 | 8
CN(C(=O)C1Cc2c(-c3ccc(Cl)cc3)ccnc2O1)c1ccccc1 (configuration not stated) | -4 | 25* | -3 | 2 | 5
SMILES | ERp5 inh | FGF22 binding | PDI turbidity | ERAP1 inh | S100A4 MyoIIA
CN(CC(=O)O)S(=O)(=O)c1ccc2c(c1)n(C)c(=O)c(=O)n2C | -3 | 44* | -2 | 1 | 0
CC(=O)N1[C@H](C(=O)NCCCN(C)C)[C@@H](CO)[C@@H]2Cn3c(ccc(-c4cccc(F)c4)c3=O)[C@@H]21 | -2 | 0 | nt | 8 | 101*
CC(C)(C)OC(=O)N1CCC(NC(=O)c2[nH]cnc2C(=O)Nc2ccc(Br)cc2F)CC1 | -1 | 0 | 11 | nt | -1
O=C(NC(=S)Nc1ccc(S(=O)(=O)Nc2ccccc2)cc1)C1CC1 | 2 | 43* | 0 | -2 | 3
C=CCN1C(=O)C(CC(=O)Nc2ccccc2)N(Cc2ccccn2)C1=S (configuration not stated) | 2 | 44* | -2 | -1 | 37
CCOC(=O)C1CCN(C(=O)c2cc3c(s2)-c2ccccc2OC3)CC1 | 3 | 0 | nt | nt | -2
Cc1ccc(NC(=O)c2ccccc2)cc1-n1cnnn1 | 5 | 0 | -1 | 3 | -4
C/C(N)=C(/C#N)C(=O)CSc1cc(C)c2ccccc2n1 | 4 | 43* | 8 | 5 | -5
O=C(Cc1ccccc1)c1c[nH]c(C(=O)NCc2ccncc2)c1 | -3 | 43* | -2 | 3 | 0
CCN(CC)c1ncnc2c1sc1nc(C)cc(C)c12 | nt | nt | 1 | nt | nt
Cc1ccc(S(=O)(=O)N[C@H]2C=C[C@H](CC(=O)O)O[C@@H]2CO)cc1 | 2 | 0 | nt | 4 | 122*
O=c1[nH][nH]c(-c2ccccc2)c1C=Nc1ccc(F)cc1F | 0 | 44* | -6 | -2 | -8
O=C(CCl)Nc1ccccc1Sc1ccc(Cl)cc1 | nt | nt | 50* | nt | nt
O=C1c2ccccc2-c2nnc(-c3ccccc3)cc21 | nt | nt | -3 | nt | nt
C[C@H]1CN([C@@H](C)CO)C(=O)Cc2cc(NC(=O)Nc3cccc4ccccc34)ccc2O[C@H]1CN(C)Cc1ccc(C(F)(F)F)cc1 | 69* | 0 | nt | 1 | 4
Cc1cc(C)n2c(Nc3ccc4c(c3)OCCO4)c(-c3cc4ccccc4o3)nc2n1 | -13 | 0 | nt | 0 | 1
C=CCON/C(CCC)=C1\C(=O)CC(C)(C)CC1=NC | 6 | 0 | 0 | nt | -3
CCc1nn(CC(=O)NCCN2CCN(C)CC2)c(=O)c2cc3c(OC)cccc3n12 | -2 | 0 | -2 | -2 | 4
COc1ccc2cc(C(=O)C3CCCN(C(=O)C4=NN(C)C(=O)CC4)C3)ccc2c1 (configuration not stated) | 7 | 0 | -4 | 2 | 7
COC(=O)[C@]1(C)N[C@H](c2ccc(-c3cccc(Cl)c3)cc2)[C@@H]2C(=O)N(C)C(=O)[C@@H]21 | -1 | 0 | 2 | 0 | 17
COc1ccccc1NC(=O)N[C@@H]1C=C[C@H](CC(=O)N[C@H](C)c2ccccc2)O[C@@H]1CO | 7 | nt | nt | 0 | 1
CN(CC(=O)NCCc1ccc(S(N)(=O)=O)cc1)c1ccccc1 | 7 | 43* | -1 | 1 | 0
CCCN(Cc1cc(=O)[nH]c2ccccc12)C(=O)CC | 3 | 0 | 6 | nt | -7
